CRFR2-BP antag = blocks CRF-induced signaling of the CRF-BP/CRF-R2 complex. HEK293 CRF-R2/CRF-BP, CRF-induced calcium fluorescence. inhibition, % at 11.8 µM. 350,000 tested, 0.59% active. AID 588475;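 active = inhibition of the ligand-induced calcium signal above about 50% at the single tested concentration, limit read from the data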
S100A4 inh HTS = blocks human S100A4 binding to myosin IIA peptide. P26447. S100A4/TAMRA-MyoIIA peptide fluorescence polarization. inhibition, % at 10.7 µM. 360,000 tested, 0.14% active;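 active = mean inhibition of at least 70% across replicates, with every replicate also reaching that level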
Target sequence (P26447 whole entry, looked up): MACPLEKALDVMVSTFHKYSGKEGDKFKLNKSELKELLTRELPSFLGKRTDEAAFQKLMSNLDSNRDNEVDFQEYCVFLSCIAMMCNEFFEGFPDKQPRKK
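assay system = human S100A4 monomer with TAMRA-labelled myosin IIA peptide | also added = labelled myosin peptide probe, 5 nM | incubation = 5 min between mix addition and reading | control set = DMSO and TFP controls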
PKA-R2B activ = PKA-R2B complex activation. P22694+P31323. PKA-R2B holoenzyme dissociation, Cy5-IP20 fluorescence polarization; R2B truncated from residue 108, S112A mutant; 0% DMSO only, 100% 113 µM cGMP. activation, % at 11.4 µM. 340,000 tested, 0.079% active. AID 504700;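 active = activation above a cutoff set at the mean over all compounds plus 3 SD, cut at about 18% in these data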;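 also: higher means more holoenzyme dissociation and a rise in polarization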
SIRT5 inh = inhibitors of human sirtuin-5 desuccinylase; Q9NXA8; Purified SirT5, succinyl-peptide AMC, trypsin-coupled fluorescence; inhibition, % at 15 µM; 330,000 tested, 1.1% active; in the data active = inhibition above about 15%
Target sequence (Q9NXA8 whole entry, looked up): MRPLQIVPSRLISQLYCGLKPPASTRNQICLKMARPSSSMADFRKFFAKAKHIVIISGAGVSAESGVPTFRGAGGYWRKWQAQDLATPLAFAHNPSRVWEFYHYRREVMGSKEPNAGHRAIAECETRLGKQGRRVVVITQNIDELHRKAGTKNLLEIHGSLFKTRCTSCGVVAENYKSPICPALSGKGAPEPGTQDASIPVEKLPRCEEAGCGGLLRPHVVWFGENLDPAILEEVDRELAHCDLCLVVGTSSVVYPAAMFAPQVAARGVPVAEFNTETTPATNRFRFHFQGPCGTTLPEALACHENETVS
PKA-R1A act = activates the PKA-R1A holoenzyme complex; AID 504707; activation, % at 11.4 µM; P00514+P68181; 340,000 tested, 0.083% active; PKA-R1A dissociation, Cy5-IP20 fluorescence polarization; scaled: DMSO 0%, 113 µM cGMP 100%;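 active = percent activation above the mean of all tested compounds plus 3 SD, cut at about 19% in these data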;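 also: higher means more PKAc released from R1A so a rise in polarization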
Active calls of the source: *; . = no result shown. Rows were chosen to be rich in hits. Some 1.5% of all compounds tested hit in one or more screens of this group.

SMILES	CRFR2-BP antag	S100A4 inh HTS	PKA-R2B activ	SIRT5 inh	PKA-R1A act
CC(C)C#Cc1ccc2c(c1)O[C@H](CN(C)Cc1cncnc1)[C@H](C)CN([C@H](C)CO)S2(=O)=O	.	5.5	.	2.5	.
Cc1ccccc1NC1=NC(=S)N(c2ccccc2)C12CCCCC2	60.5*	8.6	-2.1	4.6	-0.9
O=C(NC1Cc2ccccc2C1)[C@@H]1[C@@H](CO)[C@@H]2Cn3c(ccc(-c4ccccc4F)c3=O)[C@H]1N2	.	-1.4	.	5.1	.
Cc1ccc(S(=O)(=O)N(C)C[C@@H]2Oc3cc(C#Cc4ccncc4)ccc3S(=O)(=O)N([C@@H](C)CO)C[C@H]2C)cc1	.	-13.9	.	15.0*	.
CO[C@H]1CN(C)C(=O)c2ccc(NC(=O)Nc3cc(Cl)cc(Cl)c3)cc2OC[C@@H](C)NC[C@@H]1C	.	-8.2	.	1.4*	.
COc1ccc(NC(=O)N(C)C[C@@H]2OCCCC[C@@H](C)Oc3ccc(NC(=O)C4CCCCC4)cc3C(=O)N([C@H](C)CO)C[C@@H]2C)cc1	.	-7.4	.	-3.8	.
C[C@H](NC(=O)C[C@@H]1C[C@@H]2c3cc(NC(=O)CC4CC4)ccc3O[C@@H]2[C@H](CO)O1)c1ccccc1	.	1.5	.	2.0	.
COc1ccc(S(=O)(=O)Nc2ccc3c(c2)C(=O)N([C@H](C)CO)C[C@@H](C)[C@H](CN(C)S(=O)(=O)c2ccccc2)OCCCC[C@H](C)O3)cc1	.	-49.4	.	25.2*	.
O=C(Nc1cccc(-c2cn3ccccc3n2)c1)c1cc2ccccc2oc1=O	13.1	-0.8	5.4	19.4*	5.0
COc1ccc(N2CCN(CC(=O)Nc3cccc(S(=O)(=O)N4CCOCC4)c3)CC2)cc1	2.2	0.3	-17.7	15.1*	-2.6
CC(C)CC#Cc1ccc([C@@H]2[C@H](CO)N3C(=O)CN(C(=O)c4ccccn4)C[C@@H]23)cc1	.	107.2*	.	0.8	.
C[C@@H]1CCCCO[C@H](CN(C)S(=O)(=O)c2ccc(Cl)cc2)[C@@H](C)CN([C@@H](C)CO)C(=O)c2cc(NS(=O)(=O)c3ccc(Cl)cc3)ccc2O1	.	-7.3	.	11.0	.
CC12CC3CC(C)(C1)CC(C(=O)NNC(=O)c1ccncc1)(C3)C2	66.2*	-4.5	-3.8	-2.1	11.4
COc1cccc(N=Cc2c[nH][nH]c2=O)c1	1.2	.	-5.1	.	-4.7
CC(CCc1ccco1)NC(=O)CCc1nnc2ccc(NCc3ccccc3)nn12 (stereo not drawn)	53.0*	-5.2	-3.3	-1.2	-6.3
CO[C@@H]1CN(C)C(=O)c2ccc(NS(C)(=O)=O)cc2OC[C@H](C)N(Cc2cncnc2)C[C@H]1C	.	16.5	.	5.9	.
NS(=O)(=O)c1ccc(N/N=C/c2ccc(O)c(O)c2O)c([N+](=O)[O-])c1	-1.9	5.5	-6.2	16.2*	4.0
C[C@@H]1CCCCO[C@@H](CN(C)Cc2ccncc2)[C@@H](C)CN([C@@H](C)CO)C(=O)c2cc(NC(=O)c3ccncc3)ccc2O1	.	2.1	.	3.4	.
O=C(Nc1cc(S(=O)(=O)N2CCCCC2)ccc1Cl)c1ccccc1NS(=O)(=O)c1ccc(F)cc1	107.7*	-1.4	-10.9	1.3	-6.1
CNC[C@@H]1Oc2ccc(NC(=O)Nc3ccccc3)cc2C(=O)N([C@H](C)CO)C[C@H]1C	.	-36.9	.	0.2	.
N#CC(c1ccc(Cl)cc1)c1ccc2c(C(F)(F)F)cc(C(F)(F)F)nc2n1 (stereo not drawn)	69.4*	.	4.8	.	-10.5
CCOc1ccc2nc(SCC(=O)Nc3cc(C)on3)c(C)cc2c1	-20.8	-1.5	0.2	80.9*	-6.2
CC(C)C(=O)Nc1ccc2c(c1)C(=O)N(C)[C@H]1CC[C@@H](CC(=O)Nc3ccccc3)O[C@H]1CO2	.	4.9	.	7.4	.
CC(C)NC(=O)Nc1ccc2c(c1)C(=O)N([C@H](C)CO)C[C@H](C)[C@H](CN(C)C(=O)Cc1ccccc1)OCCCC[C@H](C)O2	.	5.9	.	19.5*	.
COc1cccc(-c2ccc([C@@H]3[C@H]4CNCC(=O)N4[C@H]3CO)cc2)c1	.	1.2	.	-0.4	.
SMILES	CRFR2-BP antag	S100A4 inh HTS	PKA-R2B activ	SIRT5 inh	PKA-R1A act
COc1ccc(C(CC(=O)O)c2ccc3c(c2)OCO3)cc1 (stereo not drawn)	94.1*	-1.7	-16.0	-5.1	-15.0
CCC(=O)N1[C@H](C(=O)N[C@H](C)c2ccccc2)[C@@H](CO)[C@@H]2Cn3c(cccc3=O)[C@@H]21	.	4.9	.	2.6	.
COc1cnn(-c2ccc(Br)cc2)c(=O)c1SCc1ccccc1	-12.9	4.0	1.7	28.3*	11.6
CC(NC(=O)COC(=O)c1ccc2c(=O)n3c(nc2c1)CCCCC3)c1ccccc1 (stereo not drawn)	62.6*	2.1	-0.9	-4.8	2.9
CO[C@H](CN(C)Cc1cc(F)ccc1F)[C@H](C)CN(C(=O)Nc1ccc(F)cc1)[C@@H](C)CO	.	2.4	.	-3.2	.
Nc1nc(N)c2[nH]cnc2n1	-0.4	.	.	.	.
N#C/C(=N\Nc1ccc([N+](=O)[O-])cc1)C(N)=S	57.4*	-11.2	4.3	.	-4.1
O=C(NCc1ccccc1)c1nc(S(=O)(=O)Cc2ccccc2)ncc1Cl	30.4	-6.1	-6.8	-1.2	-2.6
O=C(C[C@H]1C=C[C@@H](NC(=O)C2CCOCC2)[C@H](CO)O1)NCc1ccccc1Cl	.	-3.8	.	-6.2	.
C/C(=N/Nc1ccccc1[N+](=O)[O-])c1ccc([N+](=O)[O-])cc1	1.3	-5.1	-2.6	1.0	-6.7
C[C@@H]1CN([C@@H](C)CO)C(=O)Cc2cc(NC(=O)Cc3ccccc3)ccc2O[C@H]1CN(C)Cc1ccc(C(F)(F)F)cc1	.	-5.6	.	13.1	.
S=C(NCc1ccccc1)Nc1ccc(Cl)cc1	57.2*	-0.8	-4.4	-3.2	-10.1
COc1ccc2c3c([nH]c2c1)[C@H](CO)N(C(=O)Nc1ccc(F)cc1)CC31CCN(S(=O)(=O)c2cccs2)CC1	.	5.9	.	12.8	.
Cn1c(=O)c2cc3ccc(Cl)cc3nc2n(C)c1=O	52.2*	.	.	.	.
O=[N+]([O-])c1ccc(NC(=S)NCCc2ccc(F)cc2)cc1	53.9*	1.8	-0.1	.	-1.8
COCC(=O)N(C)C[C@H]1Oc2ncc(C#Cc3ccc(OC)cc3)cc2C(=O)N([C@H](C)CO)C[C@H]1C	.	-10.3	.	0.9	.
COc1ccc(CN(C)C[C@@H]2Oc3ccc(NC(=O)Nc4ccc(C(F)(F)F)cc4)cc3C(=O)N([C@H](C)CO)C[C@@H]2C)cc1	.	-6.8	.	8.9	.
O=C1OC(c2ccc3c(c2)OCO3)N(C(=O)c2ccc(Cl)c(Cl)c2)c2ccccc21 (stereo not drawn)	-6.4	.	-10.3	.	-16.5

High-throughput results deposited in PubChem BioAssay by several laboratories.
